The record followed here is ChEMBL document CHEMBL1122229, “alpha-adrenoreceptor reagents. 1. Synthesis of some 1,4-benzodioxans as selective presynaptic alpha 2-adrenoreceptor antagonists and potential antidepressants” (J Med Chem, 1983).

Structures are written as SMILES. Calls of active or inactive are those of the source. The rule behind the calls is not given here.

Test [1] deals with T1, Adrenergic receptor alpha-1 (Rattus norvegicus) (UniProt P15823+P23944+P43140). In words: In vitro postsynaptic antagonist potency at alpha-1 adrenergic receptor in rat anococcygeus relative to compound 5 (RX781094). The format is functional.
The target of test [2] is T1, Adrenergic receptor alpha-1 (Rattus norvegicus). In words: In vitro postsynaptic agonist potency at alpha-1 adrenergic receptor in rat anococcygeus muscle relative to phenylephrine; IA means inactive. It counts as functional, tissue-based. In a few lines:
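Rat anococcygeus muscle (male Sprague–Dawley rats, 200–250 g) suspended at 0.5 g initial tension in a 50-mL organ bath. […] Standard dose-response curves were run before and after the analogue's curve.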

Test [3] concerns the target T2, Adrenergic receptor alpha-2 (Rattus norvegicus) (UniProt P22086+P19328+P22909). In words: In vitro presynaptic antagonist potency at alpha-2 adrenergic receptor in rat or mouse vas deferens relative to compound 5 (RX781094). It counts as functional, tissue-based. A digest of the protocol:
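Prostatic halves of rat vas deferens (male Sprague–Dawley rats, 200–250 g; Krebs, 30 °C, 95% O2/5% CO2; 3-ms, 40 V, 0.1 Hz field pulses) or mouse vas deferens (Mg-free Krebs, 30 °C; 3-ms pulses, 0.1 Hz, 100–140 V) were used, with isometric twitch recording. […] The concentration giving 50% reversal was compared with the RX781094 standard in the same tissue.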

The target of test [4] is T2, Adrenergic receptor alpha-2 (Rattus norvegicus). In words: In vitro presynaptic agonist potency at alpha-2 adrenergic receptor in rat or mouse vas deferens relative to clonidine; IA means inactive. The format is functional, tissue-based. A digest of the protocol: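 Field-stimulated rat or mouse vas deferens (Krebs, 30 °C, 95% O2/5% CO2, 3-ms pulses at 0.1 Hz) with isometric twitch recording. […] Standard dose-response curves were run before and after the analogue's curve.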

The target in test [5] is T1, Adrenergic receptor alpha-1 (Rattus norvegicus). Kind of test: Ratio of presynaptic antagonist potency to postsynaptic antagonist potency. The format is functional.

Regarding `c1ccc2c(c1)OCC(c1nc3ccccc3[nH]1)O2` (stereo unspecified), the Antagonist potency in test [1] was less than 0.02; in test [3], 0.0003. In addition, the Agonist potency entry in test [2] and in test [4] was “inactive” throughout.
Consider `N=C(C1COc2ccccc2O1)N1CCCCC1` (stereo unspecified), for which the Antagonist potency in test [1] came to 0.01; in test [3], 0.0001. The Agonist potency entry in test [2] and in test [4] was “inactive” throughout. Besides, the Selectivity in test [5] was found to be 0.01.
As to `CC1CN=C(C2COc3ccccc3O2)N1` (stereo unspecified), the Antagonist potency in test [1] came to 1; in test [3] it was 0.003. The Agonist potency entry in test [2] and in test [4] was “inactive” throughout. Also, the Selectivity in test [5] is 0.003.
In the case of `c1ccc2cc3c(cc2c1)OCC(C1=NCCN1)O3` (stereo unspecified), the Antagonist potency in test [1] turned out to be 0.01; in test [3] it was 0.001. For the same compound, the Agonist potency entry in test [2] and in test [4] was “inactive” in each case. Also, the Selectivity in test [5] was 0.1.
As for `N/C(=N\CCCO)C1COc2ccccc2O1` (stereo unspecified), the Antagonist potency was 0.024 in test [1] and less than 0.001 in test [3]. The Agonist potency result in test [2] and in test [4] was “inactive” throughout.
As to `c1ccc2c(c1)OCC(Cc1ncc[nH]1)O2` (stereo unspecified), the Antagonist potency worked out at 0.25 in test [1] and 0.004 in test [3]. Moreover, the Agonist potency result in test [2] and in test [4] was “inactive” throughout. Moreover, the Selectivity in test [5] amounted to 0.016.
As for `CN1CCN=C1C1COc2ccccc2O1` (stereo unspecified), the Antagonist potency in test [1] is 0.1; in test [3], 0.0003. Moreover, the Agonist potency result in test [2] and in test [4] was “inactive” throughout. Moreover, the Selectivity in test [5] was determined as 0.003.
For the compound `CC(C)(C)c1ccc2c(c1)OCC(C1=NCCN1)O2` (stereo unspecified), the Antagonist potency in test [1] was 0.1; in test [3] it was 0.01. In addition, the Agonist potency result in test [2] and in test [4] was “inactive” in each case. Moreover, the Selectivity in test [5] came out at 0.1.
As for `CC1(C)CN=C(C2COc3ccccc3O2)N1` (stereo unspecified), the Antagonist potency in test [1] came out at 0.01; in test [3] it was 0.0001. In addition, the Agonist potency entry in test [2] and in test [4] was “inactive” each time. Also, the Selectivity in test [5] was found to be 0.01.
`CCCC/N=C(\NCCCC)C1COc2ccccc2O1` (stereo unspecified): the Antagonist potency in test [1] amounted to 0.1; in test [3] it was 0.001. Moreover, the Agonist potency result in test [2] and in test [4] was “inactive” each time. In addition, the Selectivity in test [5] came to 0.01.
Regarding `c1ccc2c(c1)OCC(CC1=NCCN1)O2` (stereo unspecified), the Antagonist potency is 0.14 in test [1] and 0.045 in test [3]. Further, the Agonist potency entry in test [2] and in test [4] was “inactive” in each case. In addition, the Selectivity in test [5] is 0.33.
Consider `c1ccc2c(c1)OCC(c1ncc[nH]1)O2` (stereo unspecified), for which the Antagonist potency in test [1] worked out at 0.01; in test [3], 0.001. Further, the Agonist potency result in test [2] and in test [4] was “inactive” in each case. Further, the Selectivity in test [5] was found to be 0.1.
As for `N=C(NCCc1ccccc1)C1COc2ccccc2O1` (stereo unspecified), the Antagonist potency in test [1] is 0.03; in test [3], 0.0003. Besides, the Agonist potency entry in test [2] and in test [4] was “inactive” each time. Also, in test [5], the Selectivity stood at 0.01.
Consider `c1ccc2c(c1)OCC(Cn1ccnc1)O2` (stereo unspecified), for which the Antagonist potency in test [1] is less than 0.023; in test [3] it was 0.013. Moreover, the Agonist potency entry in test [2] and in test [4] was “inactive” in each case.
For `Nc1noc(CC2COc3ccccc3O2)n1` (stereo unspecified), the Antagonist potency in test [1] was less than 0.023; in test [3], less than 0.0003. In addition, the Agonist potency result in test [2] and in test [4] was “inactive” throughout.
